Assay: Critical gelation concentration by vial inversion after addition of PBS
Assay type: physicochemical
Outline: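 Self-assembling collagen-binding peptide amphiphile filaments were dissolved in water. They were either left unsprayed, sprayed with an atomizer, or emitted from a jet nebulizer as a respirable aerosol. PBS was then added to give 1× PBS, and gelation was judged by vial inversion.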

LRELHLNNN [CBDA]
critical gelation concentration (CGC) (after spraying with an atomizer): 1 mM
critical gelation concentration (CGC) (filaments in water, PBS added to final 1× PBS, not sprayed): ~ 1 mM

— publication PMC9844543 (Nano letters, 2022)
